Test results: ChEMBL document CHEMBL4411329, “Crown Ethers as Transthyretin Amyloidogenesis Inhibitors” (J Med Chem, 2019)
Active and inactive are the calls of the source. The calls are words filed in the database; no cut-off is given here.

Legend:
[1] = test system: Transthyretin (Homo sapiens), P02766 [V50M]; assay: Inhibition of ANS binding to TTR V30M mutant (unknown origin) expressed in Escherichia coli assessed as increase in BC50 for ANS binding to TTR at 10 mM in presence of 150 mM K+ by fluorescence-based assay
[2] = test system: Transthyretin (Homo sapiens), P02766 [V50M]; assay: Potentiation of diflunisal-induced stabilization of TTR V30M mutant (unknown origin) expressed in Escherichia coli assessed as formation of TTR tetramer band formation at 5 mM after 4 mins by SDS-PAGE analysis based glutaraldehyde cross-linking assay relative to diflunisal alone
How it was run: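 Glutaraldehyde 4 min at RT, borohydride quench, SDS-PAGE with silver stain, tetramer band quantified. Controls were pH 8.0 Tris buffer (positive) and pH 4.4 buffer without compound (negative).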

[3] = test system: Transthyretin (Homo sapiens), P02766 [V50M]; assay: Inhibition of TTR V30M mutant (unknown origin)-mediated amyloid fibril formation expressed in Escherichia coli assessed as amyloid fibril percentage at 0.2 mM after 4 days by thioflavin-T-fluorescence based assay (reference value: 100%); set-up: scale not given: the % may be the effect or the level left
How it was run: (§1)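 Acid-driven aggregation: 2 μM E. coli-expressed V30M-TTR in 50 mM sodium acetate pH 4.2 held with compound at room temperature for 4 days. Stopped with 0.2 M Tris-HCl pH 8.0, then thioflavin-T added to 20 μM and fluorescence read at ex 440/em 484 nm. Values are amyloid fibril % relative to no-compound control.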

[4] = test system: Transthyretin (Homo sapiens), P02766 [V50M]; assay: Stabilization of TTR V30M mutant (unknown origin) expressed in Escherichia coli assessed as formation of TTR tetramer band formation after 4 mins by SDS-PAGE analysis based glutaraldehyde cross-linking assay
[5] = test system: Transthyretin (Homo sapiens), P02766 [V50M]; assay: Inhibition of ANS binding to TTR V30M mutant (unknown origin) expressed in Escherichia coli assessed as increase in BC50 for ANS binding to TTR at 100 mM in presence of 150 mM Na+ by fluorescence-based assay
[6] = test system: Transthyretin (Homo sapiens), P02766 [V50M]; assay: Inhibition of TTR V30M mutant (unknown origin)-mediated amyloid fibril formation expressed in Escherichia coli assessed as amyloid fibril percentage at 0.6 mM after 4 days by thioflavin-T-fluorescence based assay (reference value: 100%); set-up: scale not given: the % may be the effect or the level left; how it was run: as §1
[7] = test system: Transthyretin (Homo sapiens), P02766 [V50M]; assay: Stabilization of TTR V30M mutant (unknown origin) expressed in Escherichia coli assessed as formation of TTR tetramer band formation at 10 mM after 4 mins by SDS-PAGE analysis based glutaraldehyde cross-linking assay
[8] = test system: Transthyretin (Homo sapiens), P02766 [V50M]; assay: Inhibition of ANS binding to TTR V30M mutant (unknown origin) expressed in Escherichia coli assessed as increase in BC50 for ANS binding to TTR at 10 mM in presence of 150 mM Na+ by fluorescence-based assay
[9] = test system: Transthyretin (Homo sapiens), P02766 [V50M]; assay: Inhibition of ANS binding to TTR V30M mutant (unknown origin) expressed in Escherichia coli assessed as increase in BC50 for ANS binding to TTR at 100 mM in presence of 150 mM K+ by fluorescence-based assay
[10] = test system: Transthyretin (Homo sapiens), P02766 [V50M]; assay: Stabilization of TTR V30M mutant (unknown origin) expressed in Escherichia coli assessed as formation of TTR tetramer band formation at 40 to 100 mM after 4 mins by SDS-PAGE analysis based glutaraldehyde cross-linking assay
[11] = test system: Transthyretin (Homo sapiens), P02766 [V50M]; assay: Stabilization of TTR V30M mutant (unknown origin) expressed in Escherichia coli assessed as formation of TTR tetramer band formation at 2 uM after 4 mins by SDS-PAGE analysis based glutaraldehyde cross-linking assay
[12] = test system: Transthyretin (Homo sapiens), P02766 [V50M]; assay: Stabilization of TTR V30M mutant (unknown origin) expressed in Escherichia coli assessed as formation of TTR tetramer band formation at 1 uM after 4 mins by SDS-PAGE analysis based glutaraldehyde cross-linking assay
[13] = test system: Transthyretin (Homo sapiens), P02766 [V50M]; assay: Inhibition of TTR V30M mutant (unknown origin)-mediated amyloid fibril formation expressed in Escherichia coli assessed as amyloid fibril percentage at 0.5 uM after 4 days by thioflavin-T-fluorescence based assay (reference value: 100%); set-up: scale not given: the % may be the effect or the level left; how it was run: as §1
[14] = test system: Transthyretin (Homo sapiens), P02766 [V50M]; assay: Inhibition of TTR V30M mutant (unknown origin)-mediated amyloid fibril formation expressed in Escherichia coli assessed as amyloid fibril percentage at 1.5 uM after 4 days by thioflavin-T-fluorescence based assay (reference value: 100%); set-up: scale not given: the % may be the effect or the level left; how it was run: as §1
[15] = test system: Transthyretin (Homo sapiens), P02766 [V50M]; assay: Inhibition of TTR V30M mutant (unknown origin)-mediated amyloid fibril formation expressed in Escherichia coli assessed as amyloid fibril percentage at 5 uM after 4 days by thioflavin-T-fluorescence based assay (reference value: 100%); set-up: scale not given: the % may be the effect or the level left; how it was run: as §1
[16] = test system: Transthyretin (Homo sapiens), P02766 [V50M]; assay: Inhibition of TTR V30M mutant (unknown origin)-mediated amyloid fibril formation expressed in Escherichia coli assessed as amyloid fibril percentage at 10 mM after 4 days by thioflavin-T-fluorescence based assay (reference value: 100%); set-up: scale not given: the % may be the effect or the level left; how it was run: as §1

| Compound | inhibition [1] | Activity [3] | Activity [4] | inhibition [5] | Activity [6] | inhibition [8] | inhibition [9] | Activity [10] | Activity [16] | further results |
| --- | --- | --- | --- | --- | --- | --- | --- | --- | --- | --- |
| O=C(O)c1ccc2c(c1)OCCOCCOCCOCCOCCO2 | Active | 99% | Dose-dependent effect | Active | 92% | Active | – | – | – | Activity [2]: Active; Activity [7]: 68% |
| C1COCCOCCOCCOCCO1 | – | – | – | Active | – | – | Active | Active | – | – |
| C1COCCOCCOCCO1 | – | – | – | Active | – | – | Active | Active | – | – |
| O=C(O)c1cc(-c2ccc(F)cc2F)ccc1O | – | – | – | – | – | – | – | – | – | Activity [11]: 52%; Activity [12]: 15%; Activity [13]: 80%; Activity [14]: 35%; Activity [15]: 3.1% |
| C1CCC2OCCOCCOC3CCCCC3OCCOCCOC2C1 (configuration not stated) | Active | 100% | – | Active | 100% | Active | – | – | 92% | – |
| c1ccc2c(c1)OCCOCCOCCOCCOCCO2 | Active | 100% | Dose-dependent effect | Active | 96% | Active | – | – | 47% | – |
